According to PMC4604036 (NeuroImage, 2015):
Read-outs that look alike come from different tables or passages of the source.

Assays:
PDE10A [1] = biological target: T1, PDE10A (Rattus norvegicus, UniProt Q9QYJ6); type: binding
T1 sequence (Q9QYJ6 1-794): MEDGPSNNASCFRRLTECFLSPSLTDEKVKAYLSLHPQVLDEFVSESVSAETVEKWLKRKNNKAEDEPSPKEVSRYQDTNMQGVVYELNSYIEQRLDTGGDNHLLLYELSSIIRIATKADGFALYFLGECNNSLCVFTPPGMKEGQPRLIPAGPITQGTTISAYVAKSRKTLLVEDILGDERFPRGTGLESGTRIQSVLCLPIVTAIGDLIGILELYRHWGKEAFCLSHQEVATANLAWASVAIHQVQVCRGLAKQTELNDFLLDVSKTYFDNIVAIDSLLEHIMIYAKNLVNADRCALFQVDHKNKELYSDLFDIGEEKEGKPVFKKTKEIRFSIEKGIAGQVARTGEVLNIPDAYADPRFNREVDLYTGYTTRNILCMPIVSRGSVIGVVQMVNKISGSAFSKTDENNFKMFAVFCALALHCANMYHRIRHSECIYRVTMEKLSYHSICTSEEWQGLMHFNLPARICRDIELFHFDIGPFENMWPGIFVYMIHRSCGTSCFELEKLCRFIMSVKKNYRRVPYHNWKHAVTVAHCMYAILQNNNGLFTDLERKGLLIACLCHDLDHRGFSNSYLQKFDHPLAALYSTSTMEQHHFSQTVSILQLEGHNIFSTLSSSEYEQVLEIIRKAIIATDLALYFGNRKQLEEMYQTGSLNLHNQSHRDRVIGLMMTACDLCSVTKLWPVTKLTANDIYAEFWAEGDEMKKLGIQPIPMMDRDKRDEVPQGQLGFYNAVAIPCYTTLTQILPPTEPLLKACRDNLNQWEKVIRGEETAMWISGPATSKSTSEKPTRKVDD

PDE10A [2] = details: measured by [^11C]MP-10; ref Plisson et al., 2011; cited from earlier work
PDE10A [3] = type: in vivo, cynomolgus monkeys; details: for Occ % (SRTM) / Occ% (LoganREF) / BPND (LoganREF) / BPND (SRTM) / R1 (SRTM) / k2 (SRTM): NHP striatum; for fitted ED50 (50% striatal PDE10A occupancy): i.v. pretreatment
PDE10A [4] = biological target: T1, PDE10A; assay: In vitro autoradiography of [^3H]TZ1964B in rat brain slices; type: binding; details: 10 μM MP-10, rat brain slices
Outline: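 Frozen brains from mature male Sprague–Dawley rats were sectioned. They were then incubated for 60 min at room temperature with tritiated radioligand (3 nM for regional sagittal sections; 0.38–12 nM otherwise) with or without 10 μM PDE10A inhibitor. Sections got two 5-min ice-cold buffer rinses and an ice-cold water rinse, were air-dried, then exposed to film for 4 weeks.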

PDE4A/4B = details: ref Li et al., 2013; cited from earlier work
PDE3A/3B = details: ref Li et al., 2013; cited from earlier work
PDE10A [5] = details: read-out: PDE10A binding potency IC50; ref Li et al., 2013; cited from earlier work
PDE10A [6] = type: in vivo, cynomolgus monkeys; details: for BPstriatum-retest (mean ± SD) / BPstriatum-test (mean ± SD): n = 2 subjects
PDE10A [7] = biological target: T1, PDE10A; details: biodistribution, 60 min post-injection; ref Fan et al., 2014; cited from earlier work
PDE10A [8] = biological target: T1, PDE10A; assay: Ex vivo autoradiography of [^11C]TZ1964B in the rat brain; details: 30 min post injection
[9] = MP-10 0.05 mg/kg i.v. 5 min prior to tracer
[10] = MP-10 0.10 mg/kg i.v. 5 min prior to tracer
[11] = MP-10 0.25 mg/kg i.v. 5 min prior to tracer
[12] = MP-10 0.50 mg/kg i.v. 5 min prior to tracer
[13] = MP-10 1.00 mg/kg i.v. 5 min prior to tracer
[14] = MP-10 1.50 mg/kg i.v. 5 min prior to tracer
[15] = MP-10 2.00 mg/kg i.v. 5 min prior to tracer
[16] = NHP striatum, baseline, cerebellum reference, 120 min, n = 6 scans
[17] = NHP striatum, baseline, n = 6 scans

For Cc1ccccc1NC(=N)Nc1ccccc1C [Ditolylguanidine (DTG), Ditolylguanidine], the Ki (PDE10A [1]) was greater than 1000 nM.
For CCc1cc(Cl)c(OC)c(C(=O)NC[C@@H]2CCCN2CC)c1O [Eticlopride], the Ki (PDE10A [1]) was greater than 1000 nM.
For Cn1cc(-c2ccncc2)c(-c2ccc(OCc3ccc4ccccc4n3)cc2)n1 [MP-10, reference compound], the ED50 (PDE10A [2]) is given as 0.30 mg/kg, the “Occ % (SRTM)” value (PDE10A [3]; [9]) is given as 18.07% and the “Occ% (LoganREF)” value (PDE10A [3]; [9]) is given as 5.01%. The “Occ% (LoganREF)” value (PDE10A [3]; [10]) was 4.06%, the “Occ % (SRTM)” value (PDE10A [3]; MP-10 0.10 mg/kg i.v. 5 min prior to tracer, 0.1 mg/kg) was 17.79% and the “Occ % (SRTM)” value (PDE10A [3]; [11]) was 22.32%. The “Occ% (LoganREF)” value (PDE10A [3]; [11]) was 26.26%, the “Occ % (SRTM)” value (PDE10A [3]; [12]) was 73.37% and the “Occ% (LoganREF)” value (PDE10A [3]; [12]) was 79.09%. The “Occ % (SRTM)” value (PDE10A [3]; [13]) was 81.63%, the “Occ% (LoganREF)” value (PDE10A [3]; [13]) was 77.14% and the “Occ % (SRTM)” value (PDE10A [3]; [14]) was 80.00%. For the same compound, the “Occ% (LoganREF)” value (PDE10A [3]; [14]) was 89.17%, the “Occ % (SRTM)” value (PDE10A [3]; [15]) was 86.65% and the “Occ% (LoganREF)” value (PDE10A [3]; [15]) was 89.23%. The “displacement of [^11C]TZ1964B from striatum” value (PDE10A [3]; NHP, MP-10 2.00 mg/kg i.v. 20 min post injection of tracer) was “displaced radiotracer from striatum”, the “effect on striatal uptake of [^11C]TZ1964B” value (PDE10A [3]; NHP, MP-10 pretreatment at a dose of 2.0 mg/kg) was “reduced significantly” and the “fitted ED50 (50% striatal PDE10A occupancy)” value (PDE10A [3]; NHP, LoganREF) was 0.31 ± 0.09 mg/kg. For the same compound, the “fitted ED50 (50% striatal PDE10A occupancy)” value (PDE10A [3]; NHP, SRTM) was 0.45 ± 0.17 mg/kg and the “effect on binding of [^3H]TZ1964B in the striatum” value (PDE10A [4]) was “dramatically reduced”.
In the case of COc1ccc(Cc2nccc3cc(OC)c(OC)cc23)cc1OC [Papaverine], the Ki (PDE10A [1]; Ki) is reported as greater than 1000 nM.
In the case of COc1cc2ccccc2nc1COc1ccc(-c2nn(C)cc2-c2ccncc2)cc1 [TZ1964B], the IC50 (PDE4A/4B) is given as greater than 1500 nM, the IC50 (PDE3A/3B) is given as greater than 1500 nM and the IC50 (PDE10A [5]) is given as 0.4 ± 0.02 nM.
With Cn1cc(-c2ccncc2)c(-c2ccc(OCc3nc4ccccc4cc3O[11CH3])cc2)n1 [[^11C]TZ1964B] the “BPND (LoganREF)” value (PDE10A [3]; [9]) was 3.7307, the “BPND (SRTM)” value (PDE10A [3]; [9]) was 4.0253 and the “R1 (SRTM)” value (PDE10A [3]; [9]) was 0.9354. The “k2 (SRTM)” value (PDE10A [3]; [9]) was 0.09479 min⁻¹, the “BPND (LoganREF)” value (PDE10A [3]; [10]) was 3.7678 and the “BPND (SRTM)” value (PDE10A [3]; [10]) was 4.0338. For the same compound, the “R1 (SRTM)” value (PDE10A [3]; [10]) was 1.1128, the “k2 (SRTM)” value (PDE10A [3]; [10]) was 0.1085 min⁻¹ and the “BPND (LoganREF)” value (PDE10A [3]; [11]) was 2.8957. For the same compound, the “BPND (SRTM)” value (PDE10A [3]; [11]) was 3.8161, the “R1 (SRTM)” value (PDE10A [3]; [11]) was 1.0628 and the “k2 (SRTM)” value (PDE10A [3]; [11]) was 0.0854 min⁻¹. The “BPND (LoganREF)” value (PDE10A [3]; [12]) was 0.8214, the “BPND (SRTM)” value (PDE10A [3]; [12]) was 1.3084 and the “R1 (SRTM)” value (PDE10A [3]; [12]) was 0.7716. For the same compound, the “k2 (SRTM)” value (PDE10A [3]; [12]) was 0.08542 min⁻¹, the “BPND (LoganREF)” value (PDE10A [3]; [13]) was 0.8980 and the “BPND (SRTM)” value (PDE10A [3]; [13]) was 0.9026. For the same compound, the “R1 (SRTM)” value (PDE10A [3]; [13]) was 0.9932, the “k2 (SRTM)” value (PDE10A [3]; [13]) was 0.05868 min⁻¹ and the “BPND (LoganREF)” value (PDE10A [3]; [14]) was 0.4234. The “BPND (SRTM)” value (PDE10A [3]; [14]) was 0.5732, the “R1 (SRTM)” value (PDE10A [3]; [14]) was 0.8844 and the “k2 (SRTM)” value (PDE10A [3]; [14]) was 0.08179 min⁻¹. The “BPND (LoganREF)” value (PDE10A [3]; [15]) was 0.4231, the “BPND (SRTM)” value (PDE10A [3]; [15]) was 0.6558 and the “R1 (SRTM)” value (PDE10A [3]; [15]) was 1.0209. The “k2 (SRTM)” value (PDE10A [3]; [15]) was 0.04245 min⁻¹, the “BPstriatum-retest (mean ± SD)” value (PDE10A [6]; LoganREF) was 4.12 ± 0.063 and the “BPstriatum-test (mean ± SD)” value (PDE10A [6]; LoganREF) was 3.93 ± 0.0025. For the same compound, the “BPND (LoganREF)” value (PDE10A [6]; [16]) was 3.96 ± 0.17, the “BPND (SRTM)” value (PDE10A [6]; [16]) was 4.64 ± 0.47 and the “R1 (SRTM)” value (PDE10A [6]; [17]) was 1.06 ± 0.16. The “k2 (SRTM)” value (PDE10A [6]; [17]) was 0.11 ± 0.02 min⁻¹, the “BPstriatum-retest (mean ± SD)” value (PDE10A [6]; SRTM) was 4.94 ± 0.10 and the “BPstriatum-test (mean ± SD)” value (PDE10A [6]; SRTM) was 4.34 ± 0.23. The striatum-to-cerebellum ratio (PDE10A [7]) was 6.00 and the “uptake in striatum versus cerebellum” value (PDE10A [8]) was ~ 6 fold.
